Source: PubChem BioAssay
UBC13 polyUb: human UBC13 polyubiquitination inhibition; P61088; UBC13 polyubiquitin chain formation, TR-FRET; inhibition, % at 20 µM; hit rate 0.47% among 330,000; in the data active means inhibition above about 45%, passing the limit was not always enough
Apaf-1 inh: human Apaf-1 inhibition; O14727; reconstituted apoptosome caspase-3 activity, DEVD-Rh110 fluorescence; inhibition, % at 20 µM; hit rate 0.71% among 330,000; active means inhibition of at least 40% at 20 µM;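 further: plate controls were DMSO wells for no effect and DEVD-CHO caspase inhibitor wells for full effect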
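Material: reconstituted apoptosome with Apaf-1, cytochrome c, caspase-9, procaspase-3, dATP. Technique: Rh110 fluorescence intensity. Buffer or medium: pH 7.5 Hepes buffer with CHAPS, BSA, DTT. Times: 30 min plus 50 min, RT.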
MEKK2 mut-MEK5: signal of MEK5 binding to mutant human MEKK2 PB1 domain. percent response, % at 10 µM. bead flow cytometry, Alexa488-MEK5 binding to MEKK2 mutant. AID 1530. hit rate 0.35% among 290,000; in the data active means percent response above about 24%, passing the limit was not always enough
MEKK3 PB1 HTS: MEKK3-MEK5 PB1 interaction, increase or decrease; AID 1529; bead-based flow cytometry, Alexa488-MEK5 binding to MEKK3; actives lie on both sides; 0 = blocked by unlabeled MEK5, 100 = vehicle; hit rate 1.4% among 290,000; binding response (% of control), % at 10 µM; Q99759;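 active means binding response more than 3 SD above or below the average of its plate-row segment, actives on both sides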;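 further: Alexa488 bead fluorescence after subtracting the streptavidin-only scavenger bead signal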
MEKK2wt PB1 HTS: raises or lowers MEK5 binding to wildtype human MEKK2 PB1 domain | bead flow cytometry, Alexa488-MEK5 binding to MEKK2 WT; actives lie on both sides | binding response (% of control), % at 10 µM | AID 1531 | Q9Y2U5 | hit rate 1.1% among 290,000; in the data active means binding response below about 67% or above about 130%
PREPL inhibitor: inhibitors of human prolyl oligopeptidase-like enzyme PREPL; hit rate 0.68% among 320,000; Q4J6C6; inhibition, % at 5.96 µM; recombinant PREPL, fluorescence polarization activity-based probe; in the data active means inhibition above about 43%;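 further: 0% = enzyme with DMSO and 100% = wells lacking enzyme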
Target sequence (Q4J6C6 whole entry, looked up): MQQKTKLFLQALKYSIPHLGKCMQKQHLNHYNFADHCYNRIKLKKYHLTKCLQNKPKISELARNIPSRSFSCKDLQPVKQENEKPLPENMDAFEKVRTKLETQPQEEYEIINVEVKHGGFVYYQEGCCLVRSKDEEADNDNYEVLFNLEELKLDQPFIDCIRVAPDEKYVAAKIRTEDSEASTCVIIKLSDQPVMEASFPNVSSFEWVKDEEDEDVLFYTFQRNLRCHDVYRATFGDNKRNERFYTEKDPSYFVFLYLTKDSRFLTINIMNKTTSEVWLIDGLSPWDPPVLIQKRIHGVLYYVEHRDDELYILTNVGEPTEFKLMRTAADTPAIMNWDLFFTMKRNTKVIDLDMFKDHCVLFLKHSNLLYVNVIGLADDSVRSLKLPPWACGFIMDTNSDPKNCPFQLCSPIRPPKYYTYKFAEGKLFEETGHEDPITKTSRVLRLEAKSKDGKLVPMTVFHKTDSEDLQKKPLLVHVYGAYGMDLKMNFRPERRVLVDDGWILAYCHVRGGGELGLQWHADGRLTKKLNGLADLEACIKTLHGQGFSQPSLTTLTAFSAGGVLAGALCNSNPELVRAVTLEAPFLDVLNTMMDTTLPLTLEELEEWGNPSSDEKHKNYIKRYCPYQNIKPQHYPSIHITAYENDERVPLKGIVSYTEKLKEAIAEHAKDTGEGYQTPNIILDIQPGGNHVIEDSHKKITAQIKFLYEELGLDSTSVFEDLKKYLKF
MEKK2wt confirm: raises or lowers MEK5 binding to wildtype human MEKK2, retest; shares compounds with MEKK3 PB1 HTS; bead flow cytometry, Alexa488-MEK5 binding to MEKK2 WT; actives lie on both sides; binding response (% of control), % at 10 µM; hit rate 2.4% among 5,900; in the data active means binding response below about 16% or above about 210%; inactive means in between
MEKK2mut confirm: signal of MEK5 binding to mutant human MEKK2, retest. shares compounds with MEKK3 PB1 HTS. bead flow cytometry, Alexa488-MEK5 binding to MEKK2 mutant. percent response, % at 10 µM. hit rate 2% among 5,900. AID 1893; in the data active means percent response mostly above about 71%, no sharp cut-off; inactive means mostly below about 38%;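 further: higher means compound restores mutant binding toward wildtype level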
MEKK3 confirm: MEKK3-MEK5 PB1 inhibition, single concentration confirmation. bead flow cytometry, Alexa488-MEK5 binding to MEKK3; stronger effect = lower value. AID 1894. binding response (% of control), % at 10 µM. shares compounds with MEKK3 PB1 HTS. hit rate 1.8% among 5,900;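 active means binding response below 72% of control, or above a set upper limit, though filed actives all read lower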;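 further: 100% = DMSO only wells and 0% = binding blocked by excess unlabeled MEK5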
An asterisk follows results filed as active; / = no result shown; [ ] = remark or other dose. Sampled rows, rich in hits. Any-hit rate of the full collection: about 3.1%.

SMILES	UBC13 polyUb	Apaf-1 inh	MEKK2 mut-MEK5	MEKK3 PB1 HTS	MEKK2wt PB1 HTS	PREPL inhibitor	MEKK2wt confirm	MEKK2mut confirm	MEKK3 confirm
CNC(=S)Nc1ccc(OC)c(OC)c1	-4.2	-5.7	-21.0	2.0*[inhibitor]	3.0*[inhibitor]	-1.3	100.0	3.0	104.0
Cc1ccccc1OCC(=O)OC(C)CN1CCN(C)CC1 (centres undefined)	1.2	8.1	-37.0	69.0*[inhibitor]	73.0	6.6	111.0	10.0	107.0
CCOC(=O)C1CCN(C(=O)c2cccc(NC(=O)C(CC)CC)c2)CC1	1.7	-21.6	-12.0	81.0*[inhibitor]	81.0	2.6	100.0	0.0	100.0
Cc1ccc(C)c(NC(=S)NNC(=O)c2sccc2C)c1	7.2	-4.6	-9.0	78.0	82.0	3.6	/	/	/
CN(C)CCCN(C(=O)COc1ccc(Cl)cc1)c1nc2ccc(F)cc2s1	14.5	-0.6	2.0	103.0	122.0	-27.8	/	/	/
COc1ccc(NC(=O)Cc2cccs2)c(OC)c1	-0.4	4.6	4.0	103.0	111.0	-1.9	/	/	/
C[N+]1=C(/C=C/Nc2ccccc2Cl)C(C)(C)c2ccccc21	2.8	1.5	5.0	108.0	105.0	-60.3	/	/	/
CCCn1c(N)c(N(CCOC)C(=O)c2ccc([N+](=O)[O-])cc2Cl)c(=O)[nH]c1=O	0.2	6.0	5.0	104.0	105.0	13.2	/	/	/
O=c1ccc2[n+]([O-])c3ccc(O)cc3oc-2c1	/	/	-9.0	92.0	50.0*[inhibitor]	/	85.0	-7.0	89.0
COc1cc(/C=N/NC(=O)C[n+]2ccccc2)cc(OC)c1OC(C)=O	8.9	-22.6	-30.0	73.0*[inhibitor]	60.0*[inhibitor]	0.9	86.0	-11.0	82.0
COCCN(C(=O)COC(=O)c1nc(Cl)ccc1Cl)c1c(N)n(Cc2ccccc2)c(=O)[nH]c1=O	-1.6	5.6	/	/	/	17.8	/	/	/
COc1ccc(NC(=O)COC(=O)CCc2ccc(S(=O)(=O)N3CCOCC3)cc2)cc1Cl	1.9	9.5	/	/	/	2.0	/	/	/
Cc1c(Cl)cccc1NC(=O)COC(=O)Cn1cnc2c1c(=O)n(C)c(=O)n2C	0.7	8.7	/	/	/	21.5	/	/	/
S=c1[nH]nc(-c2ccc(Cl)cc2)n1CCCN1CCOCC1	-3.7	-5.8	431.0*	118.0	119.0	0.4	100.0	-6.0	103.0
CCCCNC(=O)Cn1c(=O)c2c(ncn2CC)n(Cc2ccccc2)c1=O	6.3	0.2	5.0	103.0	109.0	6.1	/	/	/
Cc1cccc(NC(=O)c2ccc(S(=O)(=O)N3CCOCC3)cc2)c1C	0.6	10.1	1.0	103.0	99.0	8.7	/	/	/
C#CC(=O)N(c1cccc(OC)c1)C(C(=O)NC1CCCC1)c1cccs1 (centres undefined)	3.0	8.7	2.0	98.0	101.0	-0.7	/	/	/
CC1CCN(C(=O)c2cc(Cl)ccc2NC(=O)c2ccco2)CC1	-2.0	3.3	1.0	103.0	101.0	6.2	/	/	/
Oc1[nH]c2ccccc2c1C1=NCCCC1	-2.4	-8.4	8.0	91.0	106.0	3.8	/	/	/
COc1ccc(/C=C(/NC(=O)/C=C/c2ccccc2)C(=O)N2CCOCC2)cc1	-4.1	-12.8	1.0	149.0*	108.0	-3.4	108.0	7.0	106.0
CCOc1ccc2nc(NCCCNS(=O)(=O)c3ccc(C)cc3)c(C#N)cc2c1	-0.5	9.6	4.0	130.0*	94.0	-1.4	97.0	0.0	105.0
